In paper PMC4467241 (Clinical Pharmacology in Drug Development, 2014):
Like-named read-outs stand apart in the source and are kept apart here. Marks after values point to notes of the source that are not given here. Each block holds one compound with its values, some of them ahead of it.

Columns and labels:
P-glycoprotein (P-gp) [1] = conditions: read-out: IC50 (P-gp inhibition); in vitro, weak inhibitor; cited from earlier work
[2] = test system: organic anion transporting polypeptide (OATP)1B1; conditions: stated in introduction, no reference given; cited from earlier work
OAT1 = conditions: read-out: IC50 (OAT1 inhibition); weak inhibitor; no reference given; cited from earlier work
[3] = test system: organic anion transporter (OAT)1; conditions: stated in introduction, no reference given; cited from earlier work
OATP1B1 = conditions: read-out: IC50 (OATP1B1 inhibition); weak inhibitor; no reference given; cited from earlier work
OATP1B3 [4] = conditions: stated in introduction, no reference given; cited from earlier work
OAT3 [5] = conditions: stated in introduction, no reference given; cited from earlier work
OATP1B3 [6] = conditions: stated in introduction, no reference given; cited from earlier work; remark: listed apart in the source
OCT2 = conditions: stated in introduction, no reference given; cited from earlier work
OAT3 [7] = conditions: stated in introduction, no reference given; cited from earlier work; remark: listed apart in the source
[8] = cited from earlier work
P-glycoprotein (P-gp) [9] = conditions: in vitro; cited from earlier work
MRP3 = conditions: read-out: IC50 (MRP3 inhibition); weak inhibitor; no reference given; cited from earlier work
MRP2 = conditions: in vitro, no reference printed, cited from earlier work
[10] = test system: multidrug resistance protein (MRP)1; conditions: stated in introduction, no reference given; cited from earlier work
MRP4 = conditions: stated in introduction, no reference given; cited from earlier work
[11] = Steady-state plasma pharmacokinetics of apremilast alone; type: in vivo, human; conditions: for CLss/F / Cmin: steady-state
In short: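 Test compound was given at 30 mg Q12h for 12 doses, with a single co-drug dose added on Day 8. Citrated plasma was sampled predose and at 0.5–12 h after the morning dose on Days 7 and 8, then assayed by liquid-liquid extraction LC–MS/MS. Noncompartmental AUC0–τ and Cmax were derived, with ANOVA on log values (treatment fixed, subject random), geometric-mean ratio with 90% CI, and Hodges–Lehmann tmax.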

[12] = test system: breast cancer resistance protein (BCRP); conditions: stated in introduction, no reference given; cited from earlier work
BCRP = conditions: in vitro, no reference printed, cited from earlier work
[13] = test system: organic cation transporter (OCT)2; conditions: stated in introduction, no reference given; cited from earlier work
[14] = no reference given, cited from earlier work; for Apparent clearance: prior studies
[15] = healthy subjects, Apremilast 30 mg BID; cited from earlier work
[16] = type: in vivo, human
In short: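 Heparinised plasma was taken predose and at 0.5–48 h, spun within 30 min and stored at −70 °C. Parent and metabolite were measured by SPE LC–MS/MS; noncompartmental AUC, with ANOVA on log values giving geometric-mean ratio and 90% CI.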

[17] = Apremilast 30 mg Q12H alone (Day 7), plasma, N = 15, arithmetic mean (SD)
[18] = both, human, plasma, oral, 30 mg
[19] = 7-OH MTX in plasma after MTX 10 mg oral + Apremilast 30 mg Q12H (Day 8), N = 1
[20] = 7-OH MTX in plasma after MTX 10 mg oral alone (Day 1), N = 1
[21] = 7-OH MTX in plasma after MTX 12.5 mg oral + Apremilast 30 mg Q12H (Day 8), N = 1
[22] = 7-OH MTX in plasma after MTX 12.5 mg oral alone (Day 1), N = 1
[23] = 7-OH MTX in plasma after MTX 17.5 mg oral + Apremilast 30 mg Q12H (Day 8), N = 1
[24] = 7-OH MTX in plasma after MTX 17.5 mg oral alone (Day 1), N = 1
[25] = 7-OH MTX in plasma, ANOVA, N = 15
[26] = 7-OH MTX in plasma, all dose groups, N = 15, acceptance range 80–125%

CLss/F ([11]; Apremilast 30 mg Q12H + MTX (Day 8), plasma, N = 13, arithmetic mean, excludes data with R^2 < 0.9): 156 ^b (86.3) mL/min | Cmin ([11]; Apremilast 30 mg Q12H + MTX (Day 8), plasma, N = 15, arithmetic mean (SD)): 242 (153) ng/mL | CLss/F [11, 17]: 153 (78.6) mL/min | Cmin [11, 17]: 248 (153) ng/mL | tmax median difference (“APR + MTX” − “APR”) ([11]; apremilast in plasma, 30 mg Q12H, N = 15, Hodges–Lehmann): 0 ^c hr | Cmax ratio of geometric means (“methotrexate + apremilast”/“apremilast”) ([11]; apremilast in plasma, 30 mg Q12H, N = 15, acceptance range 80–125%): 95.00 | AUC0–τ ratio of geometric means (“methotrexate + apremilast”/“apremilast”) ([11]; apremilast in plasma, 30 mg Q12H, acceptance range 80–125%): 99.30 | Intra-subject CV% of AUC0–τ ([11]; apremilast in plasma, ANOVA): 9.66% | Intra-subject CV% of Cmax ([11]; apremilast in plasma, ANOVA, N = 15): 12.07% | AUC [11, 18]: 4110 ng·h/mL | Cmax [11, 18]: 584 ng/mL | tmax [11, 18]: 2 h
SMILES: CCOc1cc([C@@H](CS(C)(=O)=O)N2C(=O)c3cccc(NC(C)=O)c3C2=O)ccc1OC [APR, apremilast]
IC50 (P-glycoprotein (P-gp) [1]): > 50 µM | Substrate of OATP1B1 [2]: not a substrate | IC50 (OAT1): > 10 µM | Substrate of OAT1 [3]: not a substrate | IC50 (OATP1B1): > 10 µM | Inhibition of OATP1B3 (OATP1B3 [4]): does not inhibit | Substrate of OAT3 (OAT3 [5]): not a substrate | Substrate of OATP1B3 (OATP1B3 [6]): not a substrate | Inhibition of OCT2 (OCT2): does not inhibit | Inhibition of OAT3 (OAT3 [7]): does not inhibit | Oral bioavailability ([8]; in humans): ~73% | Excreted unchanged in urine ([8]; orally administered): less than 3% | Substrate of P-gp (P-glycoprotein (P-gp) [9]): substrate | IC50 (MRP3): > 10 µM | Inhibition of MRP2 (MRP2; listed as Apremilast): does not inhibit | Inhibition of MRP2 (MRP2; listed as apremilast): not an inhibitor | Inhibition of MRP1 [10]: does not inhibit | Inhibition of MRP4 (MRP4): does not inhibit | 90% CI for Cmax and AUCtau versus FDA acceptance range of 80–125% ([11]; apremilast with versus without methotrexate): within the acceptance range for equivalency | Substrate of BCRP [12]: not a substrate | Inhibition of BCRP (BCRP; listed as Apremilast): does not inhibit | Inhibition of BCRP (BCRP; listed as apremilast): not an inhibitor | Substrate of OCT2 [13]: not a substrate | Time by which steady-state is achieved ([14]; healthy volunteer studies, Apremilast administered BID): ≤ 36 h | Apparent clearance ([14]; in healthy subjects): ~10 L/h | Apparent clearance ([14]; in patients): 8.7 L/h

SMILES: CCOc1cc(C(CS(C)(=O)=O)N2C(=O)c3cccc(NC(C)=O)c3C2=O)ccc1OC1OC(C(=O)O)C(O)C(O)C1O (centres unmarked) [M12]
AUC relative to Apremilast [15]: approximately 1.7 fold | Cmax relative to Apremilast [15]: ~1.25 fold

AUC0–t [16, 19]: 620 ng·h/mL | AUC0–∞ [16, 19]: 650 ng·h/mL | Cmax [16, 19]: 32.9 ng/mL | t1/2 [16, 19]: 10.9 h | tmax [16, 19]: 6.00 h | AUC0–t [16, 20]: 430 ng·h/mL | AUC0–∞ [16, 20]: 460 ng·h/mL | Cmax [16, 20]: 21.0 ng/mL | t1/2 [16, 20]: 11.9 h | tmax [16, 20]: 5.98 h | AUC0–t [16, 21]: 1,670 hr ng/mL | AUC0–∞ [16, 21]: 1,820 hr ng/mL | Cmax [16, 21]: 72.8 ng/mL | t1/2 [16, 21]: 12.0 h | tmax [16, 21]: 6.00 h | AUC0–t [16, 22]: 1,220 hr ng/mL | AUC0–∞ [16, 22]: 1,370 hr ng/mL | Cmax [16, 22]: 52.8 ng/mL | t1/2 [16, 22]: 14.2 h | tmax [16, 22]: 6.00 h | tmax ([16]; 7-OH MTX in plasma after MTX 15 mg oral alone (Day 1), N = 6, median (range)): 7.52 (6.00–12.00) hr | AUC0–t [16, 23]: 1,170 hr ng/mL | AUC0–∞ [16, 23]: 1,290 hr ng/mL | Cmax [16, 23]: 48.9 ng/mL | t1/2 [16, 23]: 12.2 h | tmax [16, 23]: 9.00 h | AUC0–t [16, 24]: 1,170 hr ng/mL | AUC0–∞ [16, 24]: 1,300 hr ng/mL | Cmax [16, 24]: 45.4 ng/mL | t1/2 [16, 24]: 13.0 h | tmax [16, 24]: 6.00 h | tmax ([16]; 7-OH MTX in plasma after MTX 20 mg oral alone (Day 1), N = 6, median (range)): 7.54 (5.95–9.00) hr | Intra-subject CV% of AUC0–t [16, 25]: 19.89% | Intra-subject CV% of AUC0–∞ [16, 25]: 19.34% | Intra-subject CV% of Cmax [16, 25]: 17.84% | tmax median difference (“MTX + Apremilast” − “MTX”) ([16]; 7-OH MTX in plasma, all dose groups, N = 15, Hodges–Lehmann): 0.005 ^c hr | AUC0–t ratio of geometric means (“methotrexate + apremilast”/“methotrexate”) [16, 26]: 98.59 | AUC0–∞ ratio of geometric means (“methotrexate + apremilast”/“methotrexate”) [16, 26]: 98.24 | Cmax ratio of geometric means (“methotrexate + apremilast”/“methotrexate”) [16, 26]: 104.01
SMILES: CN(Cc1nc2c(N)nc(N)nc2[nH]c1=O)c1ccc(C(=O)N[C@@H](CCC(=O)O)C(=O)O)cc1 [7-OH MTX, 7-hydroxy methotrexate]
90% CI for Cmax, AUC0–t and AUC0–∞ versus FDA acceptance range of 80–125% ([16]; 7-hydroxy methotrexate, methotrexate with versus without apremilast): within the acceptance range for equivalency
